Assay results published in ChEMBL document CHEMBL3621129, “Investigation on the ZBG-functionality of phenyl-4-yl-acrylohydroxamic acid derivatives as histone deacetylase inhibitors” (Bioorg Med Chem Lett, 2015).
pIC50: −log10 of the molar value.

Experiments:
Histone deacetylase 2 = Histone deacetylase 2 (Homo sapiens, UniProt Q92769); test: Inhibition of human HDAC2 after 40 mins by fluorescence analysis
HCT-116 = test: cells; type: functional, cell-based; settings: Homo sapiens, HCT-116, 72 h
cells [1] = type: functional, cell-based; settings: Homo sapiens, NB-4, 72 h
cells [2] = type: functional, cell-based; settings: Homo sapiens, NCI-H460, 72 h
IGROV-1 = test: Growth inhibition of human IGROV1 cells after 72 hrs; type: functional, cell-based; settings: IGROV-1, 72 h
Method in brief: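 Cells exposed to compound for 72 h. Growth inhibition read by cell counting. IC50 (concentration giving 50% inhibition of cell growth) taken from dose–response curves. Values are means ± SD of three independent experiments.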

[3] = tested on: IGROV-1/Pt1 (Homo sapiens); test: Growth inhibition of human IGROV1/Pt1 cells after 72 hrs; settings: IGROV-1/Pt1, 72 h
Histone deacetylase 1 = Histone deacetylase 1 (Homo sapiens, UniProt Q13547); test: Inhibition of HDAC1 (unknown origin)
Sequence of Histone deacetylase 1 (Q13547 whole entry): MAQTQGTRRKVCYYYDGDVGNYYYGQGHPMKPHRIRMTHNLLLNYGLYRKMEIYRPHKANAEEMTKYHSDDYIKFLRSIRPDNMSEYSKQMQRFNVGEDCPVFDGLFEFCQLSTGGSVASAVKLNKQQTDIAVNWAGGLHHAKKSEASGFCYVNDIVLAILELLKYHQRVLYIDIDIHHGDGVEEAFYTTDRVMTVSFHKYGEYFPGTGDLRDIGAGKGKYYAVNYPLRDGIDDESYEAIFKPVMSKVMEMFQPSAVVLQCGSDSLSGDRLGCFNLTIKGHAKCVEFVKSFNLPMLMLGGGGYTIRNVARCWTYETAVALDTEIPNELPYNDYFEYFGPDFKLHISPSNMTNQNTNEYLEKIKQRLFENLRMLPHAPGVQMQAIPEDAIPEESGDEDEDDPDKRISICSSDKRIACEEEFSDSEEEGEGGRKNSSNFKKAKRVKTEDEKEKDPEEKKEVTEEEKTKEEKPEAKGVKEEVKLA

[4] = target: T1, Protein deacetylase HDAC6 (Homo sapiens, UniProt Q9UBN7); test: Inhibition of HDAC6 (unknown origin)
T1 sequence (Q9UBN7 whole entry): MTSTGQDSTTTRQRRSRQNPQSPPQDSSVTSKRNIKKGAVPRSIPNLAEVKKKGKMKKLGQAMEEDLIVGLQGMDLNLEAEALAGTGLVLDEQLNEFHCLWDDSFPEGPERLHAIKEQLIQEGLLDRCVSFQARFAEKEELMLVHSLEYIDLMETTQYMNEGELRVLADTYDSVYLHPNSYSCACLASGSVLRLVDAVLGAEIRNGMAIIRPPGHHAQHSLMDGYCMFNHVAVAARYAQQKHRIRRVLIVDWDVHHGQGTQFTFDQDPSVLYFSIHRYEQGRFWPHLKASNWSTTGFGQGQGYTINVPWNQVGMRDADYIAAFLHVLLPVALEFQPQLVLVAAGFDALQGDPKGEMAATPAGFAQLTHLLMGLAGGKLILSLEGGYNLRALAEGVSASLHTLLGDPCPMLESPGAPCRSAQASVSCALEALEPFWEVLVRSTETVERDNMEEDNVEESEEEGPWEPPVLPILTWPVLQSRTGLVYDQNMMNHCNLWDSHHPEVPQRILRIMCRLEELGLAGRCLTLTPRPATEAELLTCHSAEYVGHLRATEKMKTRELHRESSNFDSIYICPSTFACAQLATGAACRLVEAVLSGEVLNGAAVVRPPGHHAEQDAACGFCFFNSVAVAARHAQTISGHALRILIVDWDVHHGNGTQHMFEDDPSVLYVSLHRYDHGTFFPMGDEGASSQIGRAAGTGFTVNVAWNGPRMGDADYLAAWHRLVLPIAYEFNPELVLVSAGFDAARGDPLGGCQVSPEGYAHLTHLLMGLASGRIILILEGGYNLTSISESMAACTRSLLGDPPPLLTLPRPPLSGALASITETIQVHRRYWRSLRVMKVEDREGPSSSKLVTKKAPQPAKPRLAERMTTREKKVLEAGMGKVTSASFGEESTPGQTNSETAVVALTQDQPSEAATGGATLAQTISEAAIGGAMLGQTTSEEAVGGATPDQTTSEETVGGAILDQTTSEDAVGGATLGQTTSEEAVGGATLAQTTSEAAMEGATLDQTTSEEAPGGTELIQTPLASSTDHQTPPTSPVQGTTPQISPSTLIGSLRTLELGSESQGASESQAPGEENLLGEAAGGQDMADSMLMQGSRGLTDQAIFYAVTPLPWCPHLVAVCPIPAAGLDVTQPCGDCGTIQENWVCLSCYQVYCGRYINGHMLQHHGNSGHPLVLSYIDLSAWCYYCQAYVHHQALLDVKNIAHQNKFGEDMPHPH

Sequence of Histone deacetylase 2 (Q92769 whole entry): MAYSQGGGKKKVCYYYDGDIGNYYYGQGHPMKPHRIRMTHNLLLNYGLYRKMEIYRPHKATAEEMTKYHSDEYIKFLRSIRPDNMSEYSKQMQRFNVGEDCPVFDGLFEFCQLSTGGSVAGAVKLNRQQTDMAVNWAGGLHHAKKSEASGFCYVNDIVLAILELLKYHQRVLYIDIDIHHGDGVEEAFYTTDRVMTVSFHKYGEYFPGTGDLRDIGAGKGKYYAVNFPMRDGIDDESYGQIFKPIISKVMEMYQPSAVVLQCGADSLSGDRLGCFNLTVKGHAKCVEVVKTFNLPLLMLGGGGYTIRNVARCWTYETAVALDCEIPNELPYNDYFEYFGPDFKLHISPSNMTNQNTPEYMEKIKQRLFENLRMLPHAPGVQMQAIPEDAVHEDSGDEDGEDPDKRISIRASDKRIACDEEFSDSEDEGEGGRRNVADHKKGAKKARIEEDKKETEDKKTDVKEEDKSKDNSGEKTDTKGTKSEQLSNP

| Compound | pIC50 (Histone deacetylase 2) | pIC50 (HCT-116) | pIC50 (cells [1]) | pIC50 (cells [2]) | pIC50 (Histone deacetylase 1) | pIC50 [4] | pIC50 (IGROV-1) | pIC50 [3] |
| --- | --- | --- | --- | --- | --- | --- | --- | --- |
| CC(=O)SCC(=O)/C=C/c1ccc(-c2ccccc2)cc1 | < 5.30 | 4.85 | < 4.70 | < 4.70 | – | – | 4.58 | 4.73 |
| N#CSC/C=C/c1ccc(-c2ccccc2)cc1 | < 5.30 | 4.90 | < 4.70 | 5.03 | – | – | 5.42 | 4.24 |
| O=C1/C(=C/c2ccc(-c3ccccc3)cc2)CCN1O | < 5.30 | < 4.70 | < 4.70 | < 4.70 | – | – | < 4.22 | < 4.22 |
| O=C(CCCCCCC(=O)Nc1ccccc1)NO [VORINOSTAT] | – | – | – | – | – | – | – | 5.66 |

Now from value to compound, other results behind:

| pIC50 (Histone deacetylase 2) | pIC50 (HCT-116) | pIC50 (cells [1]) | pIC50 (cells [2]) | pIC50 (Histone deacetylase 1) | pIC50 [4] | Compound | pIC50 (IGROV-1) | pIC50 [3] |
| --- | --- | --- | --- | --- | --- | --- | --- | --- |
| < 5.30 | < 4.70 | < 5.00 | < 4.70 | – | – | O=C(O)/C=C/c1ccc(-c2ccccc2)cc1 | – | – |
| < 5.30 | 4.92 | 5.15 | < 4.70 | – | – | NNC(=O)/C=C/c1ccc(-c2ccccc2)cc1 | 5.12 | 4.60 |
| < 5.30 | 4.79 | 5.01 | < 4.70 | – | – | NNC(=O)N/C=C/c1ccc(-c2ccccc2)cc1 | 4.84 | 4.57 |
| 5.98 | 5.40 | 5.71 | 5.02 | 5.88 | 5.98 | O=C(NO)N/C=C/c1ccc(-c2ccccc2)cc1 | 5.46 | 5.17 |
| < 5.30 | 4.40 | < 4.70 | < 4.70 | – | – | O=C(N/C=C/c1ccc(-c2ccccc2)cc1)NOCc1ccccc1 | 4.40 | < 4.30 |
| – | – | 6.05 | 5.27 | – | – | O=C(/C=C/c1ccc(-c2ccccc2)cc1)NO | – | 5.40 |
